Reference: ChEMBL document CHEMBL1121991, “4-Aroyl-1,3-dihydro-2H-imidazol-2-ones, a new class of cardiotonic agents” (1982)

Key:
Canis familiaris [1] = assay: Pharmacological activity for Blood pressure, -20% in anesthetized dog was determined after intravenous administration; type: functional, Canis lupus familiaris
Method in brief: (§1)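 Anesthetized dogs; contractile force recorded by a left-ventricular Walton-Brodie strain gauge arch, heart rate from lead II EKG, plus blood pressure. Stabilized at least 30 min, then at least three iv doses given, one compound per animal, with return to basal between doses. Doses for +30% force, +15% rate and −20% BP were extrapolated from dose-response curves; geometric mean where repeated.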

Canis familiaris [2] = assay: Pharmacological activity for Contractile force, +30% in anesthetized dog was determined after intravenous administration; type: functional, Canis lupus familiaris; method in brief: as §1
Canis familiaris [3] = assay: Pharmacological activity for heart rate +15% in anesthetized dog was determined after intravenous administration; type: functional, Canis lupus familiaris; method in brief: as §1
Canis familiaris [4] = assay: The change in mean arterial blood pressure was determined after 0.1 ug/kg iv administration in dog.; type: functional, Canis lupus familiaris
Method in brief: (§2)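 Anesthetized dogs: a Walton-Brodie strain gauge arch sutured to the left ventricle recorded contractile force, and blood pressure was recorded, after at least 30 min stabilization. Isoproterenol 0.1 μg/kg iv was given to controls or to dogs pretreated with propranolol 0.5 mg/kg iv. The value is the % change from pre-dose control; N = 6 per group; means ± SE; Student's t test.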

Canis familiaris [5] = assay: The change in cardiac contractile force was determined after 0.1 ug/kg iv administration in dog.; type: functional, Canis lupus familiaris, Heart; method in brief: as §2
Canis familiaris [6] = assay: The stroke work was determined after 1.0 mg/kg administration with 20 mg/kg pentobarbital in the dog heart-lung preparation.; type: functional, Canis lupus familiaris
Method in brief: (§3)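 Isolated dog heart-lung preparation from mongrel dogs of either sex (11–19 kg), anesthetized with sodium pentobarbital 35 mg/kg iv. A strain gauge arch on the right ventricle recorded contractile force, EKG lead II gave heart rate, a left atrial cannula and transducer gave LAP, and an extracorporeal flow meter gave aortic flow. Failure was induced by adding pentobarbital to the blood reservoir, then compound was added to the reservoir; readings at 10 min. Five preparations; means ± SE; ANOVA.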

Canis familiaris [7] = assay: The cardiac output was determined after 1.0 mg/kg administration with 20 mg/kg pentobarbital in the dog heart-lung preparation.; type: functional, Canis lupus familiaris; method in brief: as §3
Canis familiaris [8] = assay: The stroke volume was determined after 1.0 mg/kg administration with 20 mg/kg pentobarbital in the dog heart-lung preparation.; type: functional, Canis lupus familiaris; method in brief: as §3
Canis familiaris [9] = assay: The heart rate was determined after 1.0 mg/kg administration with 20 mg/kg pentobarbital in the dog heart-lung preparation.; type: functional, Canis lupus familiaris; method in brief: as §3
Canis familiaris [10] = assay: The left atrial pressure was determined after 1.0 mg/kg administration with 20 mg/kg pentobarbital in the dog heart-lung preparation.; type: functional, Canis lupus familiaris, Cardiac atrium; method in brief: as §3
Canis familiaris [11] = assay: The cardiac contractile force was determined after 1.0 mg/kg administration with 20 mg/kg pentobarbital in the dog heart-lung preparation.; type: functional, Canis lupus familiaris; method in brief: as §3

SMILES	Equieffective dose (Canis familiaris [1])	Equieffective dose (Canis familiaris [2])	Equieffective dose (Canis familiaris [3])	further results
Cc1[nH]c(O)nc1C(=O)c1ccc(F)cc1	1.03 mg/kg	0.38 mg/kg	>3 mg/kg	
COc1ccc(C(=O)c2[nH]c(O)nc2C)cc1OC	2 mg/kg	0.4 mg/kg	1.05 mg/kg	
O=C(c1ccccc1)c1c[nH]c(O)n1	4.4 mg/kg	3.91 mg/kg	4 mg/kg	
Cc1[nH]c(O)nc1C(=O)c1ccc(Cl)cc1	0.29 mg/kg	0.18 mg/kg	4 mg/kg	
Cc1[nH]c(O)nc1C(=O)c1ccc(Cl)c(Cl)c1	2.1 mg/kg	0.7 mg/kg	4 mg/kg	
Cc1c(C(=O)c2ccc(N(C)C)cc2)n(C(=O)C(C)C)c(=O)n1C(=O)C(C)C	>10 mg/kg	2.45 mg/kg	>10 mg/kg	
CSc1ccc(C(=O)c2c[nH]c(O)n2)cc1		0.5 mg/kg	1.05 mg/kg	
Cc1nc(O)[nH]c1C(=O)c1ccc(N(C)C)cc1	>3 mg/kg	0.36 mg/kg	2.2 mg/kg	
O=C(c1c[nH]c(O)n1)c1ccco1	4.2 mg/kg	1.84 mg/kg	4.3 mg/kg	
COc1ccc(C(=O)c2nc(O)n(C)c2C)cc1	>10 mg/kg	>10 mg/kg	>10 mg/kg	
Cc1nc(O)[nH]c1C(=O)c1ccc(N2CCN(C)CC2)cc1	>10 mg/kg	>10 mg/kg	9.1 mg/kg	
CCc1[nH]c(O)nc1C(=O)c1cccs1	1.6 mg/kg	0.41 mg/kg	1.45 mg/kg	
Cc1[nH]c(O)nc1C(=O)c1ccc(N2CCCC2)cc1	4.5 mg/kg	>10 mg/kg	8.5 mg/kg	
CC(=O)n1c(C)c(C(=O)c2ccc(F)cc2)n(C(C)=O)c1=O	2.5 mg/kg	1 mg/kg	>8 mg/kg	
Cc1[nH]c(O)nc1C(=O)c1ccc(O)cc1	2.6 mg/kg	0.25 mg/kg	1.3 mg/kg	
CC(=O)n1c(C)c(C(=O)c2ccc(N(C)C)cc2)n(C(C)=O)c1=O	>3 mg/kg	0.36 mg/kg	>3 mg/kg	
CCc1[nH]c(O)nc1C(=O)c1ccc(SC)cc1	0.28 mg/kg	0.07 mg/kg	0.54 mg/kg	

SMILES	Equieffective dose (Canis familiaris [1])	Equieffective dose (Canis familiaris [2])	Equieffective dose (Canis familiaris [3])	further results
CCc1[nH]c(O)nc1C(=O)c1ccc(OC)cc1	0.62 mg/kg	0.15 mg/kg	0.23 mg/kg	
O=C(c1c[nH]c(O)n1)c1cccs1	3.7 mg/kg	0.72 mg/kg	>10 mg/kg	
Cc1[nH]c(O)nc1C(=O)c1ccccc1	2.55 mg/kg	0.23 mg/kg	1.55 mg/kg	
Cc1[nH]c(O)nc1C(=O)c1ccccc1Cl	2.1 mg/kg	0.48 mg/kg	2.2 mg/kg	
COc1ccc(C(=O)c2c(C)n(C)c(=O)n2C)cc1	2.6 mg/kg	4.7 mg/kg	>10 mg/kg	
Cc1[nH]c(O)nc1C(=O)c1cccs1	2.5 mg/kg	0.28 mg/kg	5.4 mg/kg	
CSc1ccc(C(=O)c2[nH]c(=O)[nH]c2C)cc1 [ENOXIMONE]	0.55 mg/kg	0.12 mg/kg	1.5 mg/kg	
CCCc1[nH]c(O)nc1C(=O)c1ccc(SC)cc1	2.3 mg/kg	1.13 mg/kg	3 mg/kg	
CC(C)NCC(O)c1ccc(O)c(O)c1 (stereo not drawn) [ISOPROTERENOL]				Change (Canis familiaris [4]): -27%; Change (Canis familiaris [5]): 133%
Cc1[nH]c(O)nc1C(=O)c1ccc(N2CCOCC2)cc1	6.4 mg/kg	1.2 mg/kg	>10 mg/kg	
CC(=O)n1c(C)c(C(=O)c2ccccc2)n(C(C)=O)c1=O	6.5 mg/kg	3 mg/kg	>10 mg/kg	
Cc1[nH]c(O)nc1C(=O)c1ccco1	0.72 mg/kg	1.05 mg/kg	3.3 mg/kg	
CCc1[nH]c(O)nc1C(=O)c1ccc(OC)c(OC)c1	2.35 mg/kg	0.18 mg/kg	>3 mg/kg	
Cc1[nH]c(O)nc1C(=O)c1ccccc1O	4.5 mg/kg	3.28 mg/kg	>10 mg/kg	
COc1ccc(C(=O)c2c[nH]c(O)n2)cc1	3.1 mg/kg	0.78 mg/kg	1.85 mg/kg	
CCCC(C)C1(CC)C(=O)NC(=O)NC1=O (stereo not drawn) [PENTOBARBITAL]				Stroke work (Canis familiaris [6]): 3 g; Cardiac output (Canis familiaris [7]): 613 mL/min; Stroke volume (Canis familiaris [8]): 4.6 mL; Heart rate (Canis familiaris [9]): 133 beats min-1; Left atrial pressure (Canis familiaris [10]): 12.1 mmHg; Cardiac contractile force (Canis familiaris [11]): 32.2 g
Cc1[nH]c(O)nc1C(=O)c1ccc(N2CCCCC2)cc1	>10 mg/kg	>10 mg/kg	>10 mg/kg	
